In ChEMBL document CHEMBL4680175, “Sulfonamide-based ring-fused analogues for CAN508 as novel carbonic anhydrase inhibitors endowed with antitumor activity: Design, synthesis, and in vitro biological evaluation” (Eur J Med Chem, 2020):
Calls of active or inactive are those of the source. The calls are words filed in the database; no cut-off is given here.

Experiments:
Type in all cases: functional
MCF7 [1] = assay: Induction of cell cycle arrest in human MCF7 cells assessed as decrease in S phase population at IC50 concentration incubated for 24 hrs by PI/RNase staining based flow cytometric analysis
Procedure, shortened: (§1)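 Cells were washed in ice-cold PBS, fixed in ice-cold 70% ethanol, treated with 100 µg/mL RNase and stained with 40 µg/mL PI. DNA content was read by flow cytometry, with sub-G1 compared against control.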

MCF7 [2] = assay: Induction of cell cycle arrest in human MCF7 cells assessed as fold increase in apoptotic cells at sub-G1 phase at IC50 concentration incubated for 24 hrs by PI/RNase staining based flow cytometric analysis relative to control; procedure, shortened: as §1
MDA-MB-468 [3] = assay: Potency index, ratio of staurosporine IC50 to compound IC50 for antiproliferative activity against human MDA-MB-468 cells measured after 48 hrs under normoxic condition by MTT assay
MDA-MB-468 [4] = assay: Potency index, ratio of staurosporine IC50 to compound IC50 for antiproliferative activity against human MDA-MB-468 cells measured after 48 hrs under CoCl2-induced hypoxic condition by MTT assay

Compound: N#Cc1c(-c2ccc(F)cc2)nc2c(/N=N/c3ccc(S(N)(=O)=O)cc3)c(N)nn2c1N
- Activity (MCF7 [1]): Active
- fold change (FC) (MCF7 [2]): 11

Compound: Cc1ccc(-c2nc3c(/N=N/c4ccc(S(N)(=O)=O)cc4)c(N)nn3c(N)c2C#N)cc1
- Ratio IC50 (MDA-MB-468 [3]): 3.1
- Ratio IC50 (MDA-MB-468 [4]): 2.1

Compound: N#Cc1c(-c2ccc(Cl)cc2)nc2c(/N=N/c3ccc(S(N)(=O)=O)cc3)c(N)nn2c1N
- Activity (MCF7 [1]): Active
- fold change (FC) (MCF7 [2]): 8
